In ChEMBL document CHEMBL5058577, “EUbOPEN Chemogenomics Library 2 (Multiplex)” (2022):

Tested on: U2OS
Experiment: Multiplex assay against U2OS
Assay type: toxicity, cell-based
Details: human
Procedure, shortened: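 Values for tubulin, mitochondrial-mass and membrane-permeability phenotypes are per cents of cells with healthy nuclei. These cells were identified by CellPathfinder machine-learning gating of live cells that had been stained at seeding with Hoechst33342, BioTracker Green Microtubule Cytoskeleton Dye, MitoTracker Red and Annexin V Alexa Fluor 680 and imaged on a CQ1 microscope at 37°C and 5% CO2 after compound addition. The gating first set Hoechst high-intensity objects apart from normal cells, then split normal cells into healthy, pyknosed or fragmented nuclei, and pyknosed cells into mitotic or apoptotic.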

[1] = 12 h, 1 µM, compound concentration 1 uM, replicate 1
[2] = 12 h, 1 µM, compound concentration 1 uM, replicate 2
[3] = 12 h, 10 µM, compound concentration 10 uM, replicate 1
[4] = 12 h, 10 µM, compound concentration 10 uM, replicate 2
[5] = 24 h, 1 µM, compound concentration 1 uM, replicate 1
[6] = 24 h, 1 µM, compound concentration 1 uM, replicate 2
[7] = 24 h, 10 µM, compound concentration 10 uM, replicate 1
[8] = 24 h, 10 µM, compound concentration 10 uM, replicate 2
[9] = 48 h, 1 µM, compound concentration 1 uM, replicate 1
[10] = 48 h, 1 µM, compound concentration 1 uM, replicate 2
[11] = 48 h, 10 µM, compound concentration 10 uM, replicate 1
[12] = 48 h, 10 µM, compound concentration 10 uM, replicate 2

SMILES: CC(C)COc1ccc(CNC(=O)N(Cc2ccc(F)cc2)C2CCN(C)CC2)cc1 [PIMAVANSERIN]
- Population Apoptotic (%) [1]: 84%
- Population Fragmented Nuclei (%) [1]: 23%
- Population Healthy Nuclei (%) [1]: 67%
- Population Hoechst High Intensity Objects (%) [1]: 2%
- Population Membrane Permeable-Phenotype (%) [1]: 6%
- Population Mitochondria Different-Phenotype (%) [1]: 3%
- Population Mitotic Cells (%) [1]: 16%
- Population Normal (%) [1]: 97%
- Population Pyknosed Nuclei (%) [1]: 9%
- Population Tubulin-Different-Phenotype (%) [1]: 5%
- Total Cell Count [1]: 265
- Population Apoptotic (%) [2]: 100%
- Population Fragmented Nuclei (%) [2]: 11%
- Population Healthy Nuclei (%) [2]: 80%
- Population Hoechst High Intensity Objects (%) [2]: 0%
- Population Mitochondria Different-Phenotype (%) [2]: 4%
- Population Mitotic Cells (%) [2]: 0%
- Population Normal (%) [2]: 99%
- Population Pyknosed Nuclei (%) [2]: 7%
- Population Tubulin-Different-Phenotype (%) [2]: 6%
- Total Cell Count [2]: 136
- Population Apoptotic (%) [3]: 67%
- Population Fragmented Nuclei (%) [3]: 23%
- Population Healthy Nuclei (%) [3]: 48%
- Population Hoechst High Intensity Objects (%) [3]: 5%
- Population Membrane Permeable-Phenotype (%) [3]: 48%
- Population Mitochondria Different-Phenotype (%) [3]: 73%
- Population Mitotic Cells (%) [3]: 32%
- Population Normal (%) [3]: 94%
- Population Pyknosed Nuclei (%) [3]: 27%
- Population Tubulin-Different-Phenotype (%) [3]: 77%
- Total Cell Count [3]: 202
- Population Apoptotic (%) [4]: 71%
- Population Fragmented Nuclei (%) [4]: 18%
- Population Healthy Nuclei (%) [4]: 54%
- Population Hoechst High Intensity Objects (%) [4]: 4%
- Population Membrane Permeable-Phenotype (%) [4]: 26%
- Population Mitochondria Different-Phenotype (%) [4]: 70%
- Population Mitotic Cells (%) [4]: 28%
- Population Normal (%) [4]: 95%
- Population Pyknosed Nuclei (%) [4]: 26%
- Population Tubulin-Different-Phenotype (%) [4]: 52%
- Total Cell Count [4]: 124
- Population Apoptotic (%) [5]: 92%
- Population Fragmented Nuclei (%) [5]: 22%
- Population Healthy Nuclei (%) [5]: 67%
- Population Hoechst High Intensity Objects (%) [5]: 2%
- Population Membrane Permeable-Phenotype (%) [5]: 10%
- Population Mitochondria Different-Phenotype (%) [5]: 4%
- Population Mitotic Cells (%) [5]: 7%
- Population Normal (%) [5]: 97%
- Population Pyknosed Nuclei (%) [5]: 9%
- Population Tubulin-Different-Phenotype (%) [5]: 6%
- Total Cell Count [5]: 294
- Population Apoptotic (%) [6]: 78%
- Population Fragmented Nuclei (%) [6]: 11%
- Population Healthy Nuclei (%) [6]: 80%
- Population Hoechst High Intensity Objects (%) [6]: 1%
- Population Membrane Permeable-Phenotype (%) [6]: 11%
- Population Mitochondria Different-Phenotype (%) [6]: 8%
- Population Mitotic Cells (%) [6]: 21%
- Population Normal (%) [6]: 98%
- Population Pyknosed Nuclei (%) [6]: 8%
- Total Cell Count [6]: 163
- Population Apoptotic (%) [7]: 88%
- Population Fragmented Nuclei (%) [7]: 28%
- Population Healthy Nuclei (%) [7]: 40%
- Population Hoechst High Intensity Objects (%) [7]: 10%
- Population Membrane Permeable-Phenotype (%) [7]: 32%
- Population Mitochondria Different-Phenotype (%) [7]: 67%
- Population Mitotic Cells (%) [7]: 11%
- Population Normal (%) [7]: 89%
- Population Pyknosed Nuclei (%) [7]: 31%
- Population Tubulin-Different-Phenotype (%) [7]: 49%
- Total Cell Count [7]: 214
- Population Apoptotic (%) [8]: 79%
- Population Fragmented Nuclei (%) [8]: 16%
- Population Healthy Nuclei (%) [8]: 50%
- Population Hoechst High Intensity Objects (%) [8]: 3%
- Population Membrane Permeable-Phenotype (%) [8]: 30%
- Population Mitochondria Different-Phenotype (%) [8]: 75%
- Population Mitotic Cells (%) [8]: 20%
- Population Normal (%) [8]: 96%
- Population Pyknosed Nuclei (%) [8]: 33%
- Total Cell Count [8]: 135
- Population Apoptotic (%) [9]: 87%
- Population Fragmented Nuclei (%) [9]: 19%
- Population Healthy Nuclei (%) [9]: 68%
- Population Hoechst High Intensity Objects (%) [9]: 2%
- Population Membrane Permeable-Phenotype (%) [9]: 6%
- Population Mitochondria Different-Phenotype (%) [9]: 5%
- Population Mitotic Cells (%) [9]: 12%
- Population Normal (%) [9]: 97%
- Population Pyknosed Nuclei (%) [9]: 12%
- Population Tubulin-Different-Phenotype (%) [9]: 4%
- Total Cell Count [9]: 393
- Population Apoptotic (%) [10]: 92%
- Population Fragmented Nuclei (%) [10]: 12%
- Population Healthy Nuclei (%) [10]: 76%
- Population Hoechst High Intensity Objects (%) [10]: 1%
- Population Membrane Permeable-Phenotype (%) [10]: 5%
- Population Mitotic Cells (%) [10]: 7%
- Population Normal (%) [10]: 98%
- Population Pyknosed Nuclei (%) [10]: 11%
- Population Tubulin-Different-Phenotype (%) [10]: 2%
- Total Cell Count [10]: 234
- Population Apoptotic (%) [11]: 98%
- Population Fragmented Nuclei (%) [11]: 38%
- Population Healthy Nuclei (%) [11]: 19%
- Population Hoechst High Intensity Objects (%) [11]: 13%
- Population Membrane Permeable-Phenotype (%) [11]: 40%
- Population Mitochondria Different-Phenotype (%) [11]: 56%
- Population Mitotic Cells (%) [11]: 1%
- Population Normal (%) [11]: 86%
- Population Pyknosed Nuclei (%) [11]: 42%
- Population Tubulin-Different-Phenotype (%) [11]: 54%
- Total Cell Count [11]: 222
- Population Apoptotic (%) [12]: 95%
- Population Healthy Nuclei (%) [12]: 15%
- Population Hoechst High Intensity Objects (%) [12]: 8%
- Population Membrane Permeable-Phenotype (%) [12]: 66%
- Population Mitochondria Different-Phenotype (%) [12]: 80%
- Population Mitotic Cells (%) [12]: 4%
- Population Normal (%) [12]: 91%
- Population Pyknosed Nuclei (%) [12]: 45%
- Population Tubulin-Different-Phenotype (%) [12]: 71%
- Total Cell Count [12]: 146
